# Source: ChEMBL document CHEMBL1156469 (2007)
# The source made the active and inactive calls. The rule behind the calls is not given here.
# Columns and labels:
# [1] = system: MC3T3-E1; experiment: Increase in BMP2 expression in mouse MC3T3-E1 cells expressing pBMP2delta2 mutant at 1 uM after 4 hrs by luciferase method relative to control; format: functional, cell-based
# Method in brief: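 MC3T3-E1 cells transfected with BMP-2 promoter–luciferase constructs (full promoter or deletions), treated with 1 μm or vehicle for 4 h; Dual-Luciferase assay; means ± S.D.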
# [2] = system: Osteoblast; experiment: Effect on integrin beta 1 gene expression in rat primary osteoblast cells assessed as expression ratio of treated to untreated control by microarray analysis; format: functional
# Method in brief: (§1)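 Resveratrol-treated and vehicle-treated primary osteoblasts were profiled on a mouse osteogenesis-focused cDNA array (GEArray Q series) built to track gene expression during osteogenic differentiation. Each gene's signal in treated cells was expressed as a ratio to untreated control.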
# [3] = system: T47D; experiment: Antiproliferative activity against human T47D cells at 1 uM by flow cytometry; format: functional, cell-based
# Method in brief: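 Proliferation was measured by DNA flow cytometry. Incubations were run in triplicate across three separate experiments, and values are means ± S.D.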
# [4] = system: Osteoblast; experiment: Effect on fibroblast growth factor 2 gene expression in rat primary osteoblast cells assessed as expression ratio of treated to untreated control by microarray analysis; format: functional
# [5] = system: MDA-MB-231; experiment: Reversal of inhibition in anchorage-independent colony formation of human MDA-MB-231 cells transfected with FOXO3a-specific small interfering RNA by soft agar colony forming assay; format: functional, cell-based
# [6] = system: MC3T3-E1; experiment: Inhibition of etoposide-induced apoptosis in mouse MC3T3-E1 cells after 24 hrs by flow cytometry; format: functional, cell-based
# Method in brief: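 Cells washed in PBS, held 30 min in 0.5% Triton X-100/PBS/0.05% RNase A, then propidium iodide (50 μg/ml) added and kept on ice 15–30 min. Apoptosis is the hypodiploid fraction below the G0/G1 peak, by flow cytometry. Run in triplicate and repeated on three occasions.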
# [7] = target: T1, Estrogen receptor (Mus musculus) (UniProt P19785); experiment: Increase in DNA-binding activity of ERalpha in nuclear extracts of mouse MC3T3-E1 cells by electrophoretic mobility shift assays; format: cell-based
# T1 sequence (whole entry): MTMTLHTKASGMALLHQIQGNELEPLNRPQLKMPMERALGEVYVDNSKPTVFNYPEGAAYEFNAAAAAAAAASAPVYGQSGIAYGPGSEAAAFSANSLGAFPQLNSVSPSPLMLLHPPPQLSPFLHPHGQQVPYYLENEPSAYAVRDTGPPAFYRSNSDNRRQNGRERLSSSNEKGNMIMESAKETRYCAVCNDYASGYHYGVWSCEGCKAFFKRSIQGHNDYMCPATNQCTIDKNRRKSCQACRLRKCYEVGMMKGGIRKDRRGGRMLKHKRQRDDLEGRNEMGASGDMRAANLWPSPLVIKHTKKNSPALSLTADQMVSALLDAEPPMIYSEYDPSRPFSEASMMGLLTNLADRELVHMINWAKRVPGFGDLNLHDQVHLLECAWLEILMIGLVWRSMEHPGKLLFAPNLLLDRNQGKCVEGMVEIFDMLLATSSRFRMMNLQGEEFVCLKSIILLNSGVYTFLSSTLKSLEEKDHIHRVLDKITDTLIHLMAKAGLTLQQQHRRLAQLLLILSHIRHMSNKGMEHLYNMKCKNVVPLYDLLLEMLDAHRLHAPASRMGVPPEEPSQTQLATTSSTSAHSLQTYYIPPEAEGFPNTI
# Method in brief: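 MC3T3-E1 nuclear extracts incubated with 32P end-labeled ERα probe for 20 min at room temperature in 20 μl; 5-fold unlabeled competitor for specificity; 5% nondenaturing PAGE in Tris-borate-EDTA pH 8.3, autoradiography at –70 °C.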
# [8] = system: Osteoblast; experiment: Effect on procollagen 4 alpha 6 gene expression in rat primary osteoblast cells assessed as expression ratio of treated to untreated control by microarray analysis; format: functional; method in brief: as §1
# [9] = system: Rattus norvegicus; experiment: Increase in serum ALP activity in ovariectomized Wistar rat dosed orally after 10 weeks; format: functional, organism-based
# Method in brief: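 Female Wistar rats sham-operated or ovariectomized, fed compound orally every 2 days at indicated doses; femur/tibia BMD by DEXA under ketamine (87 mg/kg)/xylazine (13 mg/kg) anesthesia and serum ALP measured 10 weeks after surgery; n = 8/group, means ± S.D.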
# [10] = target: Alkaline phosphatase (Rattus norvegicus) (UniProt Q9JKS8); experiment: Inhibition of induction of ALP activity in rat primary osteoblast cells at 1 uM after 48 hrs in presence of BMP2-specific neutralizing antibody; format: cell-based
# Sequence of Alkaline phosphatase (Rattus norvegicus) (Q9JKS8 as listed by the source): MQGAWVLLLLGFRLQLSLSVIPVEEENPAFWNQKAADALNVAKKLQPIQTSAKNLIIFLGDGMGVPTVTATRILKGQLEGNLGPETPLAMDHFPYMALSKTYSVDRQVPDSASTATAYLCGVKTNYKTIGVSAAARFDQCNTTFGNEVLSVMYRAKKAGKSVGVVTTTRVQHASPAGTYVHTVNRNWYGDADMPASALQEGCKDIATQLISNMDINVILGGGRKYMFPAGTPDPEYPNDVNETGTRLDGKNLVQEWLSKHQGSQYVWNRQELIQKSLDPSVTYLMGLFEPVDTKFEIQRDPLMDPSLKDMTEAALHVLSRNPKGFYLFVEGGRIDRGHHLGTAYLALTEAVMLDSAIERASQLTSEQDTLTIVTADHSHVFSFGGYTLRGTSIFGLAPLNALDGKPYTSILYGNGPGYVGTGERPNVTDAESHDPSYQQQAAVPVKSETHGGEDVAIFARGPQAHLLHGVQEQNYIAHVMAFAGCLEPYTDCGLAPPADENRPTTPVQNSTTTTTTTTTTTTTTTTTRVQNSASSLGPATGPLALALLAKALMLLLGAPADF
# [11] = system: Rattus norvegicus; experiment: Increase in serum BMP2 levels in ovariectomized Wistar rat at 10 mg/kg, po after 10 weeks by ELISA relative to sham operated control; format: functional, organism-based; design: dose 10 mg/kg
# Method in brief: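 Ovariectomized rats given indicated doses or estrogen by oral feeding; serum BMP-2 by ELISA 10 weeks after surgery; compared with sham-operated group; n = 8/group, means ± S.D.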
# [12] = system: MDA-MB-231; experiment: Reversal of induction of FOXO3a nuclear accumulation in human MDA-MB-231 cells transfected with constitutively activated Akt mutant; format: functional, cell-based
# [13] = Reversal of induction in BMP2 expression in mouse MC3T3-E1 cells at 1 uM by Western blot in presence of PP2; format: functional, cell-based
# Method in brief: (§2)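 Src phosphorylation, ERα nuclear translocation and BMP-2 protein analysed by Western blot with ECL detection. Three independent experiments.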
# [14] = system: MC3T3-E1; experiment: Reversal of induction in nuclear translocation of ERalpha in mouse MC3T3-E1 cells at 1 uM in presence of PP2; format: functional, cell-based; method in brief: as §2
# [15] = system: Osteoblast; experiment: Effect on actin beta gene expression in rat primary osteoblast cells assessed as expression ratio of treated to untreated control by microarray analysis; format: functional
# [16] = system: Osteoblast; experiment: Effect on bone morphogenetic protein 8b gene expression in rat primary osteoblast cells assessed as expression ratio of treated to untreated control by microarray analysis; format: functional
# [17] = system: MCF7; experiment: Reduction in anchorage-independent colony formation of human MCF7 cells at 1 uM by soft agar colony forming assay; format: functional, cell-based
# Method in brief: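 Seeded in 0.35% noble agar in DMEM/10% FBS over a 0.7% agar bed. Colonies of at least 50 μm counted after 3 weeks under a dissecting microscope, six replicates per treatment. Three separate experiments.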
# [18] = system: Osteoblast; experiment: Effect on procollagen 4 alpha 4 gene expression in rat primary osteoblast cells assessed as expression ratio of treated to untreated control by microarray analysis; format: functional; method in brief: as §1
# [19] = system: Osteoblast; experiment: Effect on MAD homolog 1 gene expression in rat primary osteoblast cells assessed as expression ratio of treated to untreated control by microarray analysis; format: functional
# [20] = system: Osteoblast; experiment: Effect on insulin-like growth factor 1 gene expression in rat primary osteoblast cells assessed as expression ratio of treated to untreated control by microarray analysis; format: functional; method in brief: as §1
# [21] = system: Osteoblast; experiment: Effect on MAD homolog 6 gene expression in rat primary osteoblast cells assessed as expression ratio of treated to untreated control by microarray analysis; format: functional
# [22] = target: Forkhead box protein O3 (Homo sapiens) (UniProt O43524); experiment: Induction of FOXO3a activity in human MDA-MB-231 cells; format: cell-based
# Sequence of Forkhead box protein O3 (Homo sapiens) (O43524 whole entry): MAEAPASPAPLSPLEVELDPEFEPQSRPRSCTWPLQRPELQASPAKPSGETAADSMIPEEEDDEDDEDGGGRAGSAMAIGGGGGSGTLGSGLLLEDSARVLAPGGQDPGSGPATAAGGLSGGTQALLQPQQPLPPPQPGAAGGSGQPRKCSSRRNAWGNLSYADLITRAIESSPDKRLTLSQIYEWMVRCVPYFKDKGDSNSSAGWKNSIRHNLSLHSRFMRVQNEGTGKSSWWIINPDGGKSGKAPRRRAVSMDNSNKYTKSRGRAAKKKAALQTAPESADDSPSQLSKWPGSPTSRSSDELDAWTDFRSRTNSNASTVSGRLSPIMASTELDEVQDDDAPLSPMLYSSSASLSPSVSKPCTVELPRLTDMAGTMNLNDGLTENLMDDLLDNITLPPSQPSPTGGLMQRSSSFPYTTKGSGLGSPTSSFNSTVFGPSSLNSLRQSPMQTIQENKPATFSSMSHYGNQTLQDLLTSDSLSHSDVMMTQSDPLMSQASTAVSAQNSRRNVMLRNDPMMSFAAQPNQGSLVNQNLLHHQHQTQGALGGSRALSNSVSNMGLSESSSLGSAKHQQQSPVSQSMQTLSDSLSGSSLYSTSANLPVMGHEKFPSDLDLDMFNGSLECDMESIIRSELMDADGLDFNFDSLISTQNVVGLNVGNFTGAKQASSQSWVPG
# [23] = system: Osteoblast; experiment: Effect on bone morphogenetic protein 5 gene expression in rat primary osteoblast cells assessed as expression ratio of treated to untreated control by microarray analysis; format: functional
# [24] = system: MCF7; experiment: Antitumor activity against human MCF7 cells xenografted in SCID mouse orthotropic model assessed as inhibition of 17beta estradiol-induced tumor weight at 10 mg/kg for 2 days; format: functional; design: scale not given: the % may be the effect or the level left
# Method in brief: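 Tumor cells were inoculated orthotopically into the mammary fat pad of 6-week-old female SCID mice. […] Tumor volume was calculated as LW2/2. Tumor formation was scored as mice with tumors per total (20 per group), and tumor weight as mean ± S.D. Groups were compared by one-way ANOVA with LSD post-hoc comparisons.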
structure (smiles),measurement,setting,value
Oc1ccc(/C=C/c2cc(O)cc(O)c2)cc1 [RESVERATROL],Activity,[1],inactive
same,Ratio,[2],2.97
same,Activity,[3],Active
same,Ratio,[4],2.76
same,Activity,[5],Active
same,Activity,[6],Active
same,Activity,[7],Active
same,Ratio,[8],3.689
same,Activity,[9],Dose-dependent effect
same,Activity,[10],Active
same,Activity,[11],Active
same,Activity,[12],Active
same,Activity,[13],Active
same,Activity,[14],Active
same,Ratio,[15],1
same,Ratio,[16],1.82
same,Activity,[17],Active
same,Ratio,[18],4.98
same,Ratio,[19],3.24
same,Ratio,[20],4.54
same,Ratio,[21],0.38
same,Activity,[22],Active
same,Ratio,[23],0.97
same,Activity,[24],54.6%
